Active and inactive are the calls of the source. The calls are words filed in the database; no cut-off is given here.
Key:
[1] = Selectivity index, ratio of CC50 for HFF to EC50 for HSV2 MS infected in HFF
[2] = Cytotoxicity against HFF after 3 days by MTS assay; format: cell-based; settings: human, HFF cells
Human alphaherpesvirus 1 [3] = assay: Antiviral activity against HSV1 E377 infected in HFF after 3 days by plaque reduction assay; format: functional, organism-based; settings: Human alphaherpesvirus 1, E377, 72 h
Summary of the method: (§1)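 Confluent HFF monolayers (passage <10) were infected in triplicate wells at 20–30 plaques per well, with 1 h adsorption and rocking every 15 min. Six serial dilutions (top 100 μM) were made in MEM with 2% FBS and pooled human immunoglobulin. Cells were incubated 3 days and stained with crystal violet. Plaques were counted, and EC50 was interpolated from plaque reduction.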

Human alphaherpesvirus 3 = assay: Antiviral activity against VZV Ellan infected in HFF after 8 to 10 days by plaque reduction assay; format: functional, organism-based; settings: Human alphaherpesvirus 3, Ellan
Summary of the method: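 Plaque reduction on confluent HFF monolayers in triplicate wells: 1 h adsorption, then six serial compound dilutions (top 100 μM) in MEM with 2% FBS, no immunoglobulin. Incubation was 8 days for HCMV and 10 days for VZV. Plaques were stained with 0.017% neutral red in PBS and counted microscopically. EC50 was interpolated at 50% plaque reduction.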

[4] = Antiviral activity against Human herpesvirus 6 GS infected in human HSB2 cells assessed as inhibition of viral replication after 7 days; format: functional, cell-based, Human herpesvirus 6 (strain GS); settings: Human betaherpesvirus 6A, HSB2, 168 h
Summary of the method: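 HSB-2 cells, 2 × 10^4 per well in RPMI 1640 with 10% FBS, received compound dilutions in triplicate wells. Cells were infected with HHV-6A strain GS and kept 7 days at 37°C. Total DNA was denatured and immobilized on nylon membrane. Viral DNA was then measured by digoxigenin-labeled probe hybridization and anti-hapten antibody detection with densitometric quantitation.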

[5] = Cytotoxicity against human Akata cells after 3 days by MTS assay; format: cell-based
Summary of the method: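 Akata cells were plated as for the EBV assay but not induced with anti-IgG. Viability was read at the same time as the antiviral endpoint: MTS was added, plates incubated 4 h at 37°C, and formazan absorbance read at 490 nm. Medium-only control wells were included. CC50 was the concentration reducing viable cells by 50%.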

[6] = Cytotoxicity against human HSB2 cells after 3 days by MTS assay; format: cell-based, CCRF-HSB-2
[7] = Selectivity index, ratio of CC50 for human Akata cells to EC50 for Epstein-Barr virus infected in human Akata cells; format: toxicity, cell-based; settings: read-out: Ratio CC50/EC50
[8] = Selectivity index, ratio of CC50 for human HSB2 cells to EC50 for Human herpesvirus 6 GS infected in human HSB2 cells; format: toxicity, cell-based; settings: read-out: Ratio CC50/EC50
Human alphaherpesvirus 1 [9] = assay: Antiviral activity against HSV1 DM2.1 harboring frameshift mutation in TK infected in HFF after 3 days by plaque reduction assay; format: functional, organism-based; settings: Human alphaherpesvirus 1, DM2.1, 72 h; summary of the method: as §1
Human alphaherpesvirus 1 [10] = assay: Antiviral activity against HSV1 PAA5 harboring polymerase R842S mutant gene infected in HFF after 3 days by plaque reduction assay; format: functional, organism-based; settings: Human alphaherpesvirus 1, PAA5, 72 h; summary of the method: as §1
Human alphaherpesvirus 2 [11] = assay: Antiviral activity against HSV2 AG-3 harboring TK Q105P mutant gene infected in HFF after 3 days by plaque reduction assay; format: functional, organism-based; settings: Human alphaherpesvirus 2, AG-3, 72 h; summary of the method: as §1
Human alphaherpesvirus 2 [12] = assay: Antiviral activity against HSV2 12247 harboring TK C337Y mutant gene infected in HFF after 3 days by plaque reduction assay; format: functional, organism-based; settings: Human alphaherpesvirus 2, 12247, 72 h; summary of the method: as §1
Human alphaherpesvirus 2 [13] = assay: Antiviral activity against HSV2 13077 harboring TK R223H mutant gene infected in HFF after 3 days by plaque reduction assay; format: functional, organism-based; settings: Human alphaherpesvirus 2, 13077, 72 h; summary of the method: as §1
Human betaherpesvirus 5 [14] = assay: Antiviral activity against human cytomegalovirus RC314 harboring UL97 K355M mutant gene infected in HFF after 8 to 10 days by plaque reduction assay; format: functional, organism-based; settings: Human betaherpesvirus 5, RC314
Summary of the method: (§2)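 Plaque reduction in confluent HFF with six serial dilutions (top 100 μM) and no immunoglobulin added. Virus was adsorbed 1 h on triplicate wells. Cells were incubated 8 days, stained with 0.017% neutral red in PBS, and plaques counted. EC50 is the concentration reducing plaque number by 50%.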

Human betaherpesvirus 5 [15] = assay: Antiviral activity against human cytomegalovirus 1117 harboring UL54 K513N mutant gene infected in HFF after 8 to 10 days by plaque reduction assay; format: functional, organism-based; settings: Human betaherpesvirus 5, 1117; summary of the method: as §2
Human alphaherpesvirus 2 [16] = assay: Antiviral activity against 4'-thioIDU-resistant HSV2 infected in HFF after 3 days by plaque reduction assay; format: functional, organism-based; settings: Human alphaherpesvirus 2, 72 h; summary of the method: as §1
Human alphaherpesvirus 2 [17] = assay: Antiviral activity against HSV2 harboring frameshift mutation in TK infected in HFF after 3 days by plaque reduction assay; format: functional, organism-based; settings: Human alphaherpesvirus 2, 72 h; summary of the method: as §1
Human alphaherpesvirus 2 [18] = assay: Antiviral activity against HSV2 infected in BALB/c mouse assessed as virus-induced mortality rate at 30 mg/kg, po BID administered 24 hrs post infection; format: functional
Human alphaherpesvirus 2 [19] = assay: Antiviral activity against HSV2 infected in BALB/c mouse assessed mean time to virus-induced death at 30 mg/kg, po BID administered 24 hrs post infection; format: functional
Human alphaherpesvirus 2 [20] = assay: Antiviral activity against HSV2 infected in BALB/c mouse assessed as virus-induced mortality rate at 10 mg/kg, po BID administered 24 hrs post infection; format: functional
Human alphaherpesvirus 2 [21] = assay: Antiviral activity against HSV2 infected in BALB/c mouse assessed mean time to virus-induced death at […], po BID administered 24 hrs post infection; format: functional
Human alphaherpesvirus 2 [22] = assay: Antiviral activity against HSV2 infected in BALB/c mouse assessed as virus-induced mortality rate at 30 mg/kg, po BID administered 48 hrs post infection; format: functional
Human alphaherpesvirus 2 [23] = assay: Antiviral activity against HSV2 infected in BALB/c mouse assessed mean time to virus-induced death at 30 mg/kg, po BID administered 48 hrs post infection; format: functional
Human alphaherpesvirus 2 [24] = assay: Antiviral activity against HSV2 infected in BALB/c mouse assessed mean time to virus-induced death at 10 mg/kg, po BID administered 48 hrs post infection; format: functional
Human alphaherpesvirus 2 [25] = assay: Antiviral activity against HSV2 infected in BALB/c mouse assessed mean time to virus-induced death at […], po BID administered 48 hrs post infection; format: functional
Human alphaherpesvirus 2 [26] = assay: Antiviral activity against HSV2 infected in BALB/c mouse assessed as virus-induced mortality rate at 30 mg/kg, po BID administered 72 hrs post infection; format: functional
Human alphaherpesvirus 2 [27] = assay: Antiviral activity against HSV2 infected in BALB/c mouse assessed mean time to virus-induced death at 10 mg/kg, po BID administered 72 hrs post infection; format: functional
Human alphaherpesvirus 2 [28] = assay: Antiviral activity against HSV2 infected in BALB/c mouse assessed mean time to virus-induced death at […], po BID administered 72 hrs post infection; format: functional
Human alphaherpesvirus 2 [29] = assay: Antiviral activity against HSV2 MS infected in HFF assessed as inhibition of viral DNA synthesis-associated incorporation in DNA by immunofluorescence assay; format: functional, organism-based
Summary of the method: (§3)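 HFF on coverslips were infected with HSV-2 MS or the resistant isolate (MOI 0.2 PFU/cell) for 48 h. Cells were pulsed with BrdUrd or 10 μM test compound for 30 min before fixation. Incorporation was detected with a cross-reacting anti-BrdUrd monoclonal antibody, infected cells with anti-155-kDa nucleocapsid antibody, and nuclei with DAPI.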

Human alphaherpesvirus 2 [30] = assay: Antiviral activity against 4'-thioIDU-resistant HSV2 infected in HFF assessed as inhibition of viral DNA synthesis-associated incorporation in DNA by immunofluorescence assay; format: functional, organism-based; summary of the method: as §3

## O=c1[nH]c(=O)n([C@H]2C[C@H](O)[C@@H](CO)S2)cc1I
[1]
  Ratio CC50/EC50: > 140
[2]
  CC50 at 72 h: > 70 µM
Human alphaherpesvirus 1 [3]
  EC50: 1.2 µM
Human alphaherpesvirus 3
  EC50: 2 µM
[4]
  EC50: > 100 µM
[5]
  CC50 at 72 h: 0.68 µM
[6]
  CC50 at 72 h: > 100 µM
[7]
  selectivity ratio: < 4.3
[8]
  selectivity ratio: 1
Human alphaherpesvirus 1 [9]
  EC50: > 444 µM
Human alphaherpesvirus 1 [10]
  EC50: 28 µM
Human alphaherpesvirus 2 [11]
  EC50: > 444 µM
Human alphaherpesvirus 2 [12]
  EC50: > 444 µM
Human alphaherpesvirus 2 [13]
  EC50: > 343 µM
Human betaherpesvirus 5 [14]
  EC50: 6.5 µM
Human betaherpesvirus 5 [15]
  EC50: 4.4 µM
Human alphaherpesvirus 2 [16]
  EC50: 57 µM
Human alphaherpesvirus 2 [17]
  EC50: 77 µM
Human alphaherpesvirus 2 [18]
  Activity: 100%
Human alphaherpesvirus 2 [19]
  Time: 12.1 days
Human alphaherpesvirus 2 [20]
  Activity: 67%
Human alphaherpesvirus 2 [21]
  Time: 8.2 days
Human alphaherpesvirus 2 [22]
  Activity: 100%
Human alphaherpesvirus 2 [23]
  Time: 12.8 days
Human alphaherpesvirus 2 [24]
  Time: 10.4 days
Human alphaherpesvirus 2 [25]
  Time: 9.4 days
Human alphaherpesvirus 2 [26]
  Activity: 100%
Human alphaherpesvirus 2 [27]
  Time: 10.7 days
Human alphaherpesvirus 2 [28]
  Time: 10 days
Human alphaherpesvirus 2 [29]
  inhibition: Active
Human alphaherpesvirus 2 [30]
  inhibition: inactive
